Inconclusive results are not listed.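 How the source made its calls, unless noted: active means RAM network inhibition above 8.4% in each of two replicates, 3 SD over the compound average; inconclusive means above 8.4% inhibition in only one replicate; inactive means 8.4% inhibition or less in each replicate.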
How the values were obtained:
[1] = OD615 S. cerevisiae growth inhibition, permissive medium, pilot counter-assay, permissive growth control for S. cerevisiae lifespan shortening project (AID 705;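 active means growth inhibition above 25% in both replicates, a cutoff set 3 SD above the mean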); details: OD615, 24 h, at 10 µM, hits give high values
How it was run: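 Timing: 24 h exposure, 30 °C / Material: Saccharomyces cerevisiae strain carrying genetically modified DeaD replicative-lifespan system / Signal: OD at 615 nm / Compound: 10 µM single dose, 0.25% DMSO / Medium: SC raffinose/galactose permissive medium / Evaluation: reduction in yeast growth (OD615)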

[2] = Restrictive medium S. cerevisiae growth inhibition, OD615, pilot screen of yeast lifespan reduction project, restrictive growth control (AID 706;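 active means growth inhibition above a set limit, 3 SD over mean compound inhibition, in both replicates, cut at about 43% in these data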;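 further: modified DeaD lifespan yeast strain shifted to restrictive glucose medium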); details: OD615, 48 h, at 10 µM, hits give high values
How it was run: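 System: Engineered S. cerevisiae DeaD strain | Detection: OD615 | Buffer or medium: CSMM-D glucose medium | Doses: 10 µM compound, 0.25% DMSO | Timing: 4 h pre-growth plus 48 h compound exposure, 30 °C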

[3] = viability gain of MRP-1-high H69AR cells under doxorubicin, pilot screen, MRP-1 activator project, CellTiter-Glo, duplicate (AID 807;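 active means viability increase at or above a cutoff of the median across tested compounds plus 3 SD, cut at about 8.5% in these data, passing the limit was not always enough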;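 further: compound pretreatment 18-22 h then 72 h combined with doxorubicin; 0% = doxorubicin alone and 100% = vehicle without doxorubicin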); details: H69AR viability with doxorubicin, CellTiter-Glo luminescence; at 10 µM; hits give high values
[4] = growth suppression of beta-catenin knockout HCT116, pilot screen, human colon tumor cells (AID 823;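 active means cell viability at or below a set limit in both duplicate runs, the limit being the all-compound median minus 4 SD, cut at about 23% in these data, passing the limit was not always enough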;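 further: 0% = wells killed by 20 µM Hyamine and 100% = untreated DMSO cell wells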); details: CellTiter-Glo, 60 h, at 10 µM, hits give low values
[5] = growth suppression of PTEN-deleted HCT116, pilot screen, cell-based, HCT116 clonal line, CellTiter-Glo (AID 824;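 active means viability at or below 27.92% in each of two runs, the all-compound median minus 4 SD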;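 further: 0% = 20 µM Hyamine control and 100% = vehicle cell control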); details: 60 h, at 10 µM, hits give low values
[6] = inhibitors of the yeast RAM network, pilot screen, dse1pr::URA3 reporter, 5-FOA selection (AID 869;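 active means inhibition over a set limit, the all-compound mean plus 3 SD, in both replicate runs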;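 further: 0% = DMSO wells with no growth and 100% = 10 µM 1-NA-PP1 with full growth; RAM network block rescues cells from 5-FOA so hits raise OD615 growth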); details: S. cerevisiae dse1pr::URA3 5-FOA growth, OD615, 2 d; at 10 µM; hits give high values; strain carries analog-sensitive mutant Cbk1 kinase
[7] = RAM signaling pathway blockade in yeast – S. cerevisiae, Pdr1DBD-CYC8 efflux-inhibited sensitized strain, primary screen (AID 1298);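 further: 0% = DMSO untreated cells without growth and 100% = 10 µM 1-NA-PP1 full growth; higher means more yeast growth rescued from 5-FOA killing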; details: S. cerevisiae cbk1-as DSE1-URA3 strain, 5-FOA growth OD615, 2 d; at 50 µM; hits give high values

Cc1ccc(N2C(=O)c3ccccc3C2Nc2ccccc2F)nc1 (stereo not drawn)
inactive: growth inhibition [1] -7.38% | growth inhibition [2] -1.2% | viability increase [3] -1.31% | viability [4] 88.3% | viability [5] 90.8% | inhibition [6] 2.46% | RAM network inhibition [7] 10.5%

CCOC(=O)N1CCN(c2cc(C)nc3nc(C)nn23)CC1
inactive: growth inhibition [1] -11.9% | growth inhibition [2] -9.88% | viability increase [3] -1.28% | viability [4] 105% | viability [5] 97.1% | inhibition [6] 3.44% | RAM network inhibition [7] 2.21%

CCOc1ccccc1C(=O)Nc1nnc(C(C)C)s1
inactive: growth inhibition [1] 3% | growth inhibition [2] -2.61% | viability increase [3] -4.41% | viability [4] 98.1% | viability [5] 91.5% | inhibition [6] 0.55% | RAM network inhibition [7] 2.24%

Cc1[nH]c(=O)[nH]c(=O)c1S(=O)(=O)N1CCCC(C(=O)N2CCC(Cc3ccccc3)CC2)C1 (stereo not drawn)
inactive: growth inhibition [1] -7.81% | growth inhibition [2] -8.27% | viability increase [3] 0.94% | viability [4] 100% | viability [5] 101% | inhibition [6] 0.385% | RAM network inhibition [7] 3.66%

O=C(C1CCN(S(=O)(=O)c2cccc3cccnc23)CC1)N1CCN(c2ccc(Cl)cc2)CC1
inactive: growth inhibition [1] -3.56% | growth inhibition [2] 0.215% | viability increase [3] -1.23% | viability [4] 31.1% | viability [5] 38.6% | inhibition [6] 1.4% | RAM network inhibition [7] 4.56%

CCOC(=O)c1ccc(Nc2cc(C)nc3nc(C)nn23)cc1
inactive: growth inhibition [1] -5.61% | growth inhibition [2] 4.27% | viability increase [3] -4.45% | viability [4] 103% | viability [5] 103% | inhibition [6] 0.015% | RAM network inhibition [7] 1%

O=C(CN(C1CCCCC1)S(=O)(=O)c1ccc(F)cc1)NCCCO
inactive: growth inhibition [1] -6.21% | growth inhibition [2] 2.23% | viability increase [3] -0.51% | viability [4] 103% | viability [5] 98.1% | inhibition [6] 1.75% | RAM network inhibition [7] 1.27%

CCN(CC)C(=O)CN(Cc1ccccc1)S(=O)(=O)c1ccc(F)cc1
inactive: growth inhibition [1] -8.49% | growth inhibition [2] -11.4% | viability increase [3] -0.99% | viability [4] 93.8% | viability [5] 97.5% | inhibition [6] 1.32% | RAM network inhibition [7] 2.88%

O=C(CCC1CC(=O)Nc2ccccc21)NCc1cccnc1 (stereo not drawn)
inactive: growth inhibition [1] -10.7% | growth inhibition [2] -2.23% | viability increase [3] -1.06% | viability [4] 102% | viability [5] 90.5% | inhibition [6] 1.1% | RAM network inhibition [7] 12.5%

O=S(=O)(c1cccc(-n2cnnn2)c1)N1CCOCC1
inactive: growth inhibition [1] -5.21% | growth inhibition [2] -3.17% | viability increase [3] -1.69% | viability [4] 94.3% | viability [5] 93% | inhibition [6] 1.6% | RAM network inhibition [7] 2.96%

Cc1cc(Nc2ccc(C)c(C)c2)n2nc(C)nc2n1
inactive: growth inhibition [1] 6.21% | growth inhibition [2] 10.1% | viability increase [3] -4.63% | viability [4] 105% | viability [5] 96.9% | inhibition [6] 0.77% | RAM network inhibition [7] 3.69%

CCOC(=O)N1CCN(C(=O)CN(c2ccc(Oc3ccccc3)cc2)S(C)(=O)=O)CC1
inactive: growth inhibition [1] -5.22% | growth inhibition [2] -15.6% | viability increase [3] -2% | viability [4] 75.2% | viability [5] 66.2% | inhibition [6] 0.265% | RAM network inhibition [7] 2.44%

Cn1c(=O)[nH]c(=O)c2c1nc(NC1CCCCC1)n2CCO
inactive: growth inhibition [1] -16.7% | growth inhibition [2] -22.4% | viability increase [3] -2.15% | viability [4] 102% | viability [5] 97.9% | inhibition [6] 1.19% | RAM network inhibition [7] 3.67%

O=C(NCCc1ccc(Cl)cc1)c1cnc2n(c1=O)CCS2
inactive: growth inhibition [1] -1.75% | growth inhibition [2] -8.11% | viability increase [3] 3.85% | viability [4] 95% | viability [5] 92.1% | inhibition [6] 0.37% | RAM network inhibition [7] 9.74%

COCCNC(=O)CN1CCOc2ccccc21
inactive: growth inhibition [1] -22.5% | growth inhibition [2] 14.5% | viability increase [3] -4.65% | viability [4] 94.6% | viability [5] 102% | inhibition [6] 0.98% | RAM network inhibition [7] 3.11%

Cc1nc2ccccc2c2oc(C(=O)Nc3ccc4c(c3)OCCO4)cc12
inactive: growth inhibition [1] 6.06% | growth inhibition [2] 10.4% | viability increase [3] -1.19% | viability [4] 87.7% | viability [5] 95.3% | inhibition [6] -0.63% | RAM network inhibition [7] 8.55%

O=C(OCCN1C(=O)c2ccccc2C1=O)c1cccs1
inactive: growth inhibition [1] -5.91% | growth inhibition [2] -1.62% | viability increase [3] -1.54% | viability [4] 104% | viability [5] 100% | inhibition [6] 0.61% | RAM network inhibition [7] 2.97%

CCN(CC)CC(=O)Nc1cc(C)c2c(=O)oc3ccccc3c2n1
inactive: growth inhibition [1] -15.1% | growth inhibition [2] -19.2% | viability increase [3] -3.1% | viability [4] 96.1% | viability [5] 91.6% | inhibition [6] 1.04% | RAM network inhibition [7] 6.81%

COc1ccc(NC(=O)NCCCN2CCc3ccccc3C2)cc1
inactive: growth inhibition [1] 3.62% | growth inhibition [2] 0.72% | viability increase [3] -2.53% | viability [4] 97.3% | viability [5] 98.2% | inhibition [6] 1.15% | RAM network inhibition [7] -1.19%

Cc1cnc(NC(=O)c2ccc(-c3nc4ccccc4s3)o2)s1
inactive: growth inhibition [1] -7.12% | growth inhibition [2] 10.2% | viability increase [3] -3.16% | viability [4] 98.1% | viability [5] 96.3% | inhibition [6] 0.165% | RAM network inhibition [7] 0.78%

CCOc1cccc(NC(=O)c2ccc(S(=O)(=O)N3CCCC3)cc2)c1
inactive: growth inhibition [1] 0.65% | growth inhibition [2] -11.1% | viability increase [3] -2.68% | viability [4] 87.5% | viability [5] 82.1% | inhibition [6] 0.965% | RAM network inhibition [7] -0.21%

CCOC(=O)c1ccc(N2CSC3=C(C#N)C(c4cccs4)CC(=O)N3C2)cc1 (stereo not drawn)
inactive: growth inhibition [1] 6.68% | growth inhibition [2] 28.2% | viability increase [3] -1.48% | viability [4] 103% | viability [5] 85.3% | inhibition [6] 1.52% | RAM network inhibition [7] 2.37%

CC(=O)N1CC2(C)CN(C(C)=O)CC(C)(C1)C2=O
inactive: growth inhibition [1] -5.64% | growth inhibition [2] 2.83% | viability increase [3] -0.26% | viability [4] 101% | viability [5] 102% | inhibition [6] 1.9% | RAM network inhibition [7] -0.41%

COc1ccc(-n2nnc3c(=O)n(CC(=O)OCc4ccccc4)cnc32)cc1
inactive: growth inhibition [1] 0.92% | growth inhibition [2] 1.45% | viability increase [3] -1.76% | viability [4] 98.7% | viability [5] 99.9% | inhibition [6] 1.19% | RAM network inhibition [7] 6.18%
